Screens from PubChem BioAssay.
The list is not random: actives were taken first. Their share in the collection is about 2%.
RAD52 anneal inh – RAD52 DNA annealing inhibitors, primary screen, biochemical, FRET, single point, set 2 | DNA repair protein RAD52 homolog (Homo sapiens), P43351 | inhibition, % at 18.7 µM | AID 651710, 2012 | recombinant RAD52 DNA annealing, FRET fluorescence | hit rate 0.46% among 360,000;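 active means every replicate showing at least 50% inhibition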
E-sel inducer – E-selectin induction in HUVECs, primary screen, imaging, HUVEC, immunofluorescence imaging, single point | P16581 | normalized: neutral wells 0, TNF-alpha wells 100 | activation, % at 7.58 µM | hit rate 0.37% among 260,000 | AID 686992, 2013;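 active means mean E-selectin-positive cell signal at least 10% of the positive control, reached in at least 60% of replicates, without over 20% cell loss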
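Material: HUVEC primary endothelial cells; Amount: 3,000 cells per well; Dosing: single concentration; Medium: EGM-2 growth medium on 0.1% gelatin-coated wells; Read-out basis: percent E-selectin-positive cells; Signal: immunofluorescence imaging; Control set: TNF-alpha, DMSO.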
RAD54 branch – inhibitors of human RAD54 branch migration, primary screen, biochemical, fluorescence, single point. RAD54 Holliday junction branch migration, FAM/BHQ fluorescence. inhibition, % at 10.4 µM. hit rate 0.14% among 360,000;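 active means mean normalized replicate activity at least 40 and at least half of replicates scoring 40 or more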;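 further: inhibitors cause a drop in the FAM fluorescence signal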
XiGFP reactiv – activators of inactive X chromosome reactivation, primary screen, imaging, XiGFP fibroblasts, GFP high-content imaging, set 2 | XiGFP mouse fibroblasts, % GFP-positive cells imaging, 3 d; cells co-treated with 5-aza-dC sensitizer; scaled so ellipticine positive control = 100% | activation, % at 7.58 µM | hit rate 0.055% among 360,000;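 active means mean normalized replicate activation at least 10% and every replicate at or above 10%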
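System: 68-5-11 XiGFP fibroblast line | Buffer or medium: DMEM containing 5-aza-dC | Compound: Single point | Times: Compounds 3 days, fix/stain 15 min at room temperature | Benchmarks: Positive control ellipticine, 6 µM final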
Ecoli rRNA inh – reduced GFP signal of wild-type E. coli, primary screen, bacterial rRNA inhibitor project, GFP/RFP fluorescence, OD600, single point; E. coli WT GFP vs humanized-ribosome RFP mutants, 24 h; active compounds read low; DMSO median 0, no signal -100; GFP signal change (wild-type ribosome), % (concentration not given with the values); hit rate 1.6% among 350,000; AID 720706, 2013;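 active means significant combined selectivity score with lowered wild-type GFP, culture density cut under 30%, mutant RFP and density less affected; inactive means any of these conditions unmet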
PglD DTNB – C. jejuni PglD acetyltransferase inhibitors, primary screen, biochemical, DTNB colorimetric, single point; UDP-N-acetylbacillosamine N-acetyltransferase PglD (Campylobacter jejuni); inhibition, % at 12.5 µM; purified PglD enzyme, DTNB colorimetric CoA detection; hit rate 0.098% among 360,000; in the data active means inhibition above about 16%, passing the limit was not always enough
Large screens that a line does not name were inactive; ! = not confirmed by another sample.

C[n+]1c2n(c3ccccc31)N=C(c1ccccc1)CS2	none
CN(CC(=O)Nc1cccc(F)c1)CC(=O)N1CCc2ccccc21	E-sel inducer 182
COc1ccc(CN(C)C[C@H]2Oc3c(NC(=O)Nc4ccc(OC)cc4)cccc3C(=O)N([C@@H](C)CO)C[C@H]2C)cc1	none
Cc1ccc(-c2csc(N3C(=N)SCC3=O)n2)cc1	none (no result: E-sel inducer, RAD54 branch, PglD DTNB)
Cc1ccccc1NC(=S)N(Cc1ccccn1)Cc1ccccc1Cl	Ecoli rRNA inh -23 (no result: E-sel inducer, RAD54 branch, PglD DTNB)
O=C(/C=C/c1ccc2c(c1)OCCCO2)c1ccccc1O	Ecoli rRNA inh -33 (no result: RAD54 branch, PglD DTNB)
C#CCOCCOCCOCCNc1nc(N2CCN(C(=O)C([C@@H](C)O)n3cc([C@@H](N)CCCCN)nn3)CC2)nc(N2CCN(C(=O)[C@H](CO)n3cc([C@@H](N)C(C)C)nn3)CC2)n1 (stereo partly specified)	RAD52 anneal inh 58
Cc1noc(C)c1S(=O)(=O)Nc1ccc2c(c1)C(=O)N([C@@H](C)CO)C[C@H](C)[C@H](CN(C)C(=O)NC1CCCCC1)OCCCC[C@@H](C)O2	none
C[C@@H]1CN([C@H](C)CO)C(=O)c2cc(NC(=O)NC3CCCCC3)ccc2O[C@@H](C)CCCCO[C@H]1CN(C)Cc1ccc(C(=O)O)cc1	none
CCOC(=O)[C@]12CCCC=C1N(Cc1ccccc1)C(=O)[C@H](CC(=O)NCCc1ccccc1OC)C2	Ecoli rRNA inh -21 (no result: RAD54 branch, PglD DTNB)
COCCNC(=O)C[C@@H]1CC[C@@H]2[C@H](COc3ccc(NC(=O)COC)cc3C(=O)N2C)O1	none (no result: RAD52 anneal inh)
CCc1nnc(NC(=O)c2nn(-c3ccccc3)nc2C)s1	none (no result: E-sel inducer, RAD54 branch, PglD DTNB)
Cc1nn(-c2ccccc2)nc1C(=O)Nc1nnc(C(F)(F)F)s1	Ecoli rRNA inh -32
COCC(=O)Nc1ccc2c(c1)OC[C@H](C)N(C(=O)Cc1ccccn1)C[C@@H](C)[C@@H](OC)CN(C)C2=O	none
C[C@H](CO)N1C[C@H](C)[C@H](CN(C)Cc2ccc3c(c2)OCO3)OCCCC[C@H](C)Oc2ccc(NS(=O)(=O)c3ccc(Cl)cc3)cc2C1=O	RAD52 anneal inh 63 (no result: E-sel inducer)
C[C@@H]1CN([C@@H](C)CO)C(=O)Cc2cc(NC(=O)Cn3cnnn3)ccc2O[C@H]1CN(C)Cc1ccc(Oc2ccccc2)cc1	E-sel inducer 283
Cc1ccc([C@@H]2CC=C(C(=O)O)[C@H](c3ccccc3)N2S(=O)(=O)c2ccccc2C)cc1	none
COc1cccc(NC(=O)CN(C)C(=O)c2cccc(S(=O)(=O)N3CCN(c4ccccc4)CC3)c2)c1	Ecoli rRNA inh -28.9 (no result: E-sel inducer)
COc1ccc(O)c(C(=O)c2cnn(-c3ccccc3)c2)c1	Ecoli rRNA inh -26.7
C[C@H]1CN([C@@H](C)CO)C(=O)c2cc(NC(=O)Cn3cnnn3)ccc2O[C@@H]1CN(C)Cc1ccc2c(c1)OCO2	E-sel inducer 38
CN(C(=O)c1ccc(COc2ccccc2Cl)o1)c1ccccc1	none
CC1CCCC(C)N1C(=O)CSc1nc2c(c(=O)n(C)c(=O)n2C)n1C (stereo unspecified)	E-sel inducer 27
CCOC(=O)NC(N(O)c1cccc(Cl)c1)C(Cl)(Cl)Cl (stereo unspecified)	Ecoli rRNA inh -28 (no result: E-sel inducer)
CN(C)CC(=O)N1CCCCN2[C@H](C1)[C@H](c1ccc(/C=C/c3ccccc3)cc1)[C@@H]2CO	none
COc1ccc2c3c(n(C)c2c1)[C@H](CO)N(Cc1cccc(F)c1)CC31CCN(C(=O)Cc2ccccc2)CC1	none (no result: RAD54 branch, PglD DTNB)
NC(=O)C1CCN(c2cc(N3CCOCC3)ccc2[N+](=O)[O-])CC1	none
O=S(=O)(Nc1ccc(-n2cccc2)cc1)c1ccc(Cl)c(Cl)c1	Ecoli rRNA inh -45 (no result: E-sel inducer, RAD54 branch, PglD DTNB)
CC1CN(S(=O)(=O)c2cccc(C(=O)N=c3sccn3C)c2)CC(C)O1 (stereo unspecified)	Ecoli rRNA inh -21.0
